ChEMBL document CHEMBL4680079, “Discovery of a Quinoline-4-carboxamide Derivative with a Novel Mechanism of Action, Multistage Antimalarial Activity, and Potent in Vivo Efficacy” (J Med Chem, 2016)
≈ marks a conversion by molar mass, not a printed value.

Columns and labels:
Plasmodium falciparum [1] = test: Antiplasmodial activity against chloroquine-sensitive Plasmodium falciparum 3D7 infected in human red blood cells assessed as growth inhibition by SYBR Green fluorescence assay; type: functional, organism-based, RBC; settings: 3D7, Erythrocyte
Outline: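 P. falciparum 3D7 grown in 5% human red cells in RPMI 1640 (pH 7.3) with 0.5% Albumax II, hypoxanthine and gentamicin at 37°C under 1% O₂/3% CO₂. Growth measured by SYBR green fluorescence (ex 485/em 528 nm), with mefloquine as assay control. EC50 calculated.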

[2] = Kinetic aqueous solubility of the compound by laser nephelometry; type: physicochemical; settings: read-out: Kinetic_solubility
Outline: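 Kinetic solubility measured by laser nephelometry. DMSO serial dilutions diluted into water to give final 100–5 μg/mL at 1.0% DMSO. Read immediately, in triplicate aliquots.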

Plasmodium falciparum [3] = test: Antiplasmodial activity against late stage (IV/V) Plasmodium falciparum NF54 gametocytes transfected with GFP-LUC assessed as growth inhibition incubated for 72 hrs by mitotracker Red-CMXROS dye based fluorescence microscopic analysis; type: functional, organism-based; settings: NF54, 72 h
Outline: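 NF54 pfs16-LUC-GFP stage IV–V gametocytes (10% parasitaemia, 0.1% haematocrit) exposed to compound in 0.4% DMSO, three concentrations per log, for 72 h at 37°C under 5% CO2/5% O2/90% N2. MitoTracker Red CM-H2Xros then added for 16 h and viable gametocytes counted by imaging.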

[4] = Intrinsic clearance in CD1 mouse liver microsomes at 0.5 uM in presence of NADPH incubated upto 30 mins by UPLC-MS/MS analysis; type: ADME, Microsome; settings: 0.5 h
Outline: (§1)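 Compound at 0.5 μM incubated with female CD1 mouse, male Sprague-Dawley rat or pooled human liver microsomes (0.5 mg/mL, 50 mM potassium phosphate, pH 7.4). Reaction started with excess NADPH. Samples taken at 0-30 min, quenched in acetonitrile, analysed by UPLC-MS/MS. Verapamil used as control, single time course.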

[5] = Protein binding in CD1 mouse plasma measured after 5 hr by UPLC-MS/MS analysis based equilibrium dialysis method; type: ADME, cell-free; settings: mouse, 5 h
Outline: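 Equilibrium dialysis of female CD1 mouse plasma spiked at 10 μg/mL (12-14 kDa membrane) against isotonic buffer for 5 h at ~37°C with shaking. Unbound fraction taken as the buffer/plasma peak-area ratio by UPLC-MS/MS. n=6 replicates, run in triplicate.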

[6] = Permeability of the compound at 10 uM incubated for 5 hrs by UPLC-MS/MS analysis based PAMPA method; type: ADME; settings: read-out: permeability
Outline: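 PAMPA run on a lipid-oil-lipid tri-layer filter at pH 7.4. Compound at 10 μM in PBS (DMSO ≤5%) in donor wells, PBS in acceptor wells, kept 5 h at room temperature. Both compartments quantified by UPLC-MS/MS. Data accepted only when recovery exceeded 70%.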

[7] = target: Voltage-gated inwardly rectifying potassium channel KCNH2 (Homo sapiens, UniProt Q12809); test: Inhibition of human ERG by IonWorks patch-clamp electrophysiology method
Voltage-gated inwardly rectifying potassium channel KCNH2, sequence (Q12809 whole entry): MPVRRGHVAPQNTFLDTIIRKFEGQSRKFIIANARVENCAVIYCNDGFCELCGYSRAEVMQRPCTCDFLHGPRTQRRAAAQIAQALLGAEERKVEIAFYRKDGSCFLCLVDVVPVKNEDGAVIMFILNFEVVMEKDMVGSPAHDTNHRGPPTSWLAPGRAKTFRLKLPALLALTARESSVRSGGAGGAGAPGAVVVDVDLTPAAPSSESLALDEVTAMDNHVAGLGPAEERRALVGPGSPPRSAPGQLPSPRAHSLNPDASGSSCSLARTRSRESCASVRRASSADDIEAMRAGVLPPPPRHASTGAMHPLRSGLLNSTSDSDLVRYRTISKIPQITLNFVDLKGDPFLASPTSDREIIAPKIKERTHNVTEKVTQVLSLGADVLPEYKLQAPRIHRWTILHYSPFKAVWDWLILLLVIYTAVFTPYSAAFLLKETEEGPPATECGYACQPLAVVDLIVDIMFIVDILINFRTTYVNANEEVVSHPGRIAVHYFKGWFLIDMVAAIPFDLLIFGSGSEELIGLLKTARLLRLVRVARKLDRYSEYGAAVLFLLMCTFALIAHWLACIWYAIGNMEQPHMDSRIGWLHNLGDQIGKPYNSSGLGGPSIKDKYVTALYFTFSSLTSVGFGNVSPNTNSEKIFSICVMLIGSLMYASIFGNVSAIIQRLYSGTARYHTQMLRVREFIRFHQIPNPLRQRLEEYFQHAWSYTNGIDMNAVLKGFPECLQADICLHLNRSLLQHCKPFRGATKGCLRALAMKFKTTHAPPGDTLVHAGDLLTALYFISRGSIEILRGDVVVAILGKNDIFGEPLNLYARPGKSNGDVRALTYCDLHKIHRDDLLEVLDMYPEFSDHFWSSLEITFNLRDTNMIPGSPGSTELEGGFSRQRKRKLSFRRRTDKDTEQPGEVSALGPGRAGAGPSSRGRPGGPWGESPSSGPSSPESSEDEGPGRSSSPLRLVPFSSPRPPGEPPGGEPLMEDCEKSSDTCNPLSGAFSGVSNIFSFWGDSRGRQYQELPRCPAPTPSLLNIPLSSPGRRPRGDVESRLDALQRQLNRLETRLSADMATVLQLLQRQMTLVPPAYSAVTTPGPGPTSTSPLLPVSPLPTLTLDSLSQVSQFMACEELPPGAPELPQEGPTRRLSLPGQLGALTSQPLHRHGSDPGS
Outline: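 hERG K⁺ channel inhibition measured by IonWorks patch-clamp electrophysiology. Eight-point concentration-response curves made from 3-fold serial dilutions down from the maximum final assay concentration. Each curve generated on 2 occasions.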

Plasmodium berghei [8] = test: Antiplasmodial activity against Plasmodium berghei ookinete form assessed as growth inhibition incubated for 22 hrs by GFP-based fluorescence microscopic analysis; type: functional, organism-based
MRC5 = test: Antiproliferative activity against human MRC5 cells assessed as reduction in cell viability after 68 hrs by resazurin dye based fluorescence assay; settings: MRC5, 68 h
Outline: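 MRC-5 fibroblasts plated overnight as monolayers, exposed to compound pre-diluted in MEM for 68 h. Resazurin then added (final 50 μM) for 3 h, fluorescence read at ex 528/em 590 nm. Signal converted to % inhibition against high- and no-inhibition controls. Plates accepted at Z' > 0.5.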

Plasmodium berghei [9] = test: Antiplasmodial activity against Plasmodium berghei ANKA infected in NMRI mouse assessed as survival days at 10 mg/kg, po QD for 4 days; type: functional; settings: time 4 day
Plasmodium berghei [10] = test: Antiplasmodial activity against Plasmodium berghei ANKA infected in NMRI mouse assessed as survival days at 1 mg/kg, po QD for 4 days; type: functional; settings: time 4 day
[11] = Oral bioavailability in NMRI mouse at 10 mg/kg administered via gavage by UPLC-MS/MS analysis; type: ADME, organism-based; settings: in vivo
Outline: (§2)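 Female NMRI mice (n=3) dosed by oral gavage as a solution at 10 mg free base/kg (10 mL/kg; vehicle 5 or 10% DMSO, 40% PEG400). Blood levels measured by UPLC-MS/MS. Parameters derived from the blood concentration-time curve.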

[12] = Clearance in NMRI mouse blood at 3 mg/kg, iv administered as bolus dose by UPLC-MS/MS analysis; type: ADME, organism-based
Outline: (§3)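 Intravenous bolus solution, 3 mg free base/kg (5 mL/kg; 10% DMSO, 90% saline), given to female NMRI mice (n=3). Compound level in blood determined by UPLC-MS/MS. PK parameters derived from the blood concentration-time curve.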

Plasmodium berghei [13] = test: Antiplasmodial activity against Plasmodium berghei ANKA infected in NMRI mouse assessed as survival days at 3 mg/kg, po QD for 4 days; type: functional; settings: time 4 day
Plasmodium berghei [14] = test: Antiplasmodial activity against Plasmodium berghei ANKA infected in NMRI mouse assessed as survival days at 30 mg/kg, po QD for 4 days; type: functional; settings: time 4 day
[15] = Volume of distribution at steady state in NMRI mouse at 3 mg/kg, iv administered as bolus dose by UPLC-MS/MS analysis; type: ADME, organism-based; settings: in vivo, read-out: Vdss; outline: as §3
Plasmodium berghei [16] = test: Antiplasmodial activity against Plasmodium berghei ANKA infected in NMRI mouse assessed as reduction in parasitemia at 10 mg/kg, po QD for 4 days; type: functional; parameters: scale not given: the % may be the effect or the level left; settings: time 4 day
Outline: (§4)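 Female NMRI mice (n=3 per group, randomized, not blinded) infected with GFP-transfected P. berghei ANKA. Oral dosing once daily for 4 days in 10% DMSO/40% PEG400/50% water or HPMC suspension vehicle. Parasitaemia measured by flow cytometry on blood collected 96 h after infection. Mice watched for toxicity over 4 h post-dose each day.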

[17] = AUC in NMRI mouse at 10 mg/kg, po administered as gavage by UPLC-MS/MS analysis; type: ADME, organism-based; parameters: dose 10 mg/kg; settings: in vivo; outline: as §2
[18] = Half-life in NMRI mouse at 3 mg/kg, iv administered as bolus dose by UPLC-MS/MS analysis; type: ADME, organism-based; settings: in vivo; outline: as §3
Plasmodium berghei [19] = test: Antiplasmodial activity against Plasmodium berghei ANKA infected in NMRI mouse assessed as reduction in parasitemia at 30 mg/kg, po QD for 4 days; type: functional; parameters: scale not given: the % may be the effect or the level left; settings: time 4 day; outline: as §4
[20] = Intrinsic clearance in human liver microsomes at 0.5 uM in presence of NADPH incubated upto 30 mins by UPLC-MS/MS analysis; type: ADME, Microsome; settings: 0.5 h; outline: as §1
Plasmodium berghei [21] = test: Antiplasmodial activity against Plasmodium berghei infected in NMRI mouse assessed as reduction in parasitemia at 3 mg/kg, po QD for 4 days; type: functional; parameters: scale not given: the % may be the effect or the level left; settings: time 4 day; outline: as §4
[22] = Tmax in NMRI mouse at 10 mg/kg, po administered as gavage by UPLC-MS/MS analysis; type: ADME, organism-based; settings: in vivo; outline: as §2
Plasmodium yoelii = test: Antiplasmodial activity against Plasmodium yoelli liver stage forms; type: functional, organism-based
Plasmodium berghei [23] = test: Antiplasmodial activity against Plasmodium berghei ANKA infected in NMRI mouse assessed as reduction in parasitemia at 1 mg/kg, po QD for 4 days; type: functional; parameters: scale not given: the % may be the effect or the level left; settings: time 4 day; outline: as §4
[24] = Cmax in NMRI mouse at 10 mg/kg, po administered as gavage by UPLC-MS/MS analysis; type: ADME, organism-based; parameters: route oral, dose 10 mg/kg; settings: in vivo; outline: as §2
Plasmodium berghei [25] = test: Antiplasmodial activity against GFP-transfected Plasmodium berghei ANKA infected in NMRI mouse assessed as reduction in parasitemia by measuring effective dose administered once daily oral dose for 4 days; type: functional; settings: 96 h, time 4 day; outline: as §4
[26] = Intrinsic clearance in Sprague-Dawley rat liver microsomes at 0.5 uM in presence of NADPH incubated upto 30 mins by UPLC-MS/MS analysis; type: ADME, Microsome; settings: 0.5 h; outline: as §1
HepG2 = test: Antiproliferative activity against human HepG2 cells assessed as reduction in cell viability; type: cell-based

| Structure (SMILES) | EC50 (Plasmodium falciparum [1]) [nM] | solubility kinetic [2] [µM] | EC50 (Plasmodium falciparum [3]) [nM] | CLH [4] [mL/min/g] | Papp at 5 h, 10 µM [6] [×10⁻⁶ cm/s] | EC50 (MRC5) [nM] | Activity (Plasmodium berghei [23]) [%] | further results |
| --- | --- | --- | --- | --- | --- | --- | --- | --- |
| O=C(NCCN1CCCC1)c1cc(-c2ccc(S(=O)(=O)N3CCOCC3)cc2)nc2ccc(F)cc12 | 4 | 109 (≈ 55.9 µg/mL) | 152 | 1.9 | 2.9 | 21000 | – | PPB [5]: 75%; IC50 [7]: 11000 nM; EC50 (Plasmodium berghei [8]): 15 nM |
| O=C(NCCN1CCCC1)c1cc(NCCCCN2CCOCC2)nc2ccc(Cl)cc12 | 4 | 217 (≈ 99.8 µg/mL) | 104 | 2 | 0.2 | 13000 | 48 | Survival (Plasmodium berghei [9]): 15 days; Survival (Plasmodium berghei [10]): 6 days; bioavailability [11]: 16%; clearance [12]: 4 mL/min/kg; Survival (Plasmodium berghei [13]): 9 days; Survival (Plasmodium berghei [14]): 22 days; Vd [15]: 3.5 L/kg; Activity (Plasmodium berghei [16]): 99.7%; AUC [17]: 2940 ng·h/mL; half-life [18]: 12.5 h; Activity (Plasmodium berghei [19]): 99.8%; CLH [20]: < 1 mL/min/g; Activity (Plasmodium berghei [21]): 96%; Tmax [22]: 2 h; EC50 (Plasmodium yoelii): 18 nM; IC50 [7]: > 11000 nM; Cmax [24]: 579 ng/mL; EC50 (Plasmodium berghei [8]): 5 nM; ED90 (Plasmodium berghei [25]): 2.6 mg/kg |
| COc1ccc2nc3cc(Cl)ccc3c(Nc3cc(CN4CCCC4)c(O)c(CN4CCCC4)c3)c2n1 [PYRONARIDINE] | – | – | 3110 | – | – | – | – | – |
| O=C(NCCN1CCCC1)c1cc(-c2ccc(CN3CCCC3=O)cc2)nc2ccc(F)cc12 | 7 | > 217 | – | 2 | 4.9 | – | <40 | CLH [26]: 0.6 mL/min/g; CLH [20]: 2 mL/min/g |
| C[C@@H]1CC[C@H]2[C@@H](C)C(=O)O[C@@H]3O[C@@]4(C)CC[C@@H]1[C@]32OO4 [ARTEMISININ] | – | – | 0.8 | – | – | – | – | – |
| O=C(NCCN1CCCC1)c1cc(-c2ccc(CN3CCS(=O)(=O)CC3)cc2)nc2ccc(F)cc12 | 0.6 | 171 (≈ 87.3 µg/mL) | – | < 0.5 | 1.4 | 41000 | 99 | CLH [26]: 0.8 mL/min/g; Survival (Plasmodium berghei [10]): 7 days |
| O=C(NCCNC1CC1)c1cc(-c2ccc(CN3CCOCC3)cc2)nc2ccc(F)cc12 | 2 | – | – | 2 | 4.9 | – | – | EC50 (HepG2): > 50000 nM |
